Measurements: ChEMBL document CHEMBL1140862, “Berberine analogues as a novel class of the low-density-lipoprotein receptor up-regulators: synthesis, structure-activity relationships, and cholesterol-lowering efficacy” (J Med Chem, 2009)

Tested on: HepG2
Assay: Induction of LDLR mRNA expression in human HepG2 cells after 12 hrs by RT-PCR assay relative to untreated control
Type: functional
In short: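 HepG2 cells kept in RPMI-1640 with 10% FBS, moved 24 h before dosing to 10% LPDS, then at ~80% confluence to RPMI-1640 with 0.5% LPDS plus compound (5.0 µg/mL in table; concentrations as indicated in figure), 12 h, 37 °C. Total RNA reverse-transcribed, TaqMan real-time PCR, comparative CT method with GAPDH reference; fold of untreated cells (=1); mean of three experiments.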

## COc1ccc2c(c1OC)C[N+]1(Cc3ccccc3)CCc3cc4c(cc3C1C2)OCO4.[Br-] (stereo not drawn)
  fold change (FC): 1.1

## CC[N+]12CCc3cc4c(cc3C1Cc1cc(OC)c(OC)cc1C2)OCO4.[Br-] (stereo not drawn)
  fold change (FC): 0.8

## CCC[N+]12CCc3cc4c(cc3C1Cc1cc(OC)c(OC)cc1C2)OCO4.[I-] (stereo not drawn)
  fold change (FC): 0.9

## CCOC(=O)C[N+]12CCc3cc4c(cc3C1Cc1cc(OC)c(OC)cc1C2)OCO4.[Br-] (stereo not drawn)
  fold change (FC): 1

## COc1cc2c(cc1OC)-c1cc3ccc(OC)c(OC)c3c[n+]1CC2.[I-]
  fold change (FC): 0.8

## COc1cc2c(cc1OC)CN1CCc3cc4c(cc3C1C2)OCO4 (stereo not drawn)
  fold change (FC): 1.3

## COc1cc2c(cc1OC)C[N+]1(C)CCc3cc4c(cc3C1C2)OCO4.[I-] (stereo not drawn)
  fold change (FC): 0.9

## CCC[N+]12CCc3cc4c(cc3C1Cc1ccc(OC)c(OC)c1C2)OCO4.[I-] (stereo not drawn)
  fold change (FC): 1.2
